The list is not random: actives were taken first. Their share in the collection is about 2.6%.
SR-BI uptake up: activators of SR-BI mediated DiI-HDL uptake, primary screen, ldlA[mSR-BI] CHO cells, DiI fluorescence | activation, % at 12.5 µM | hit rate 0.096% among 320,000 | 3 h; 100 = double the neutral-control signal;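 active = mean replicate activation of at least 60% and every replicate at or above 60%; inconclusive = mean or all-replicate condition met, but not both; inactive = mean below 60% and not all replicates reaching 60%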
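System: LDL receptor-deficient CHO ldlA cells overexpressing murine SR-BI | Timing: 3 h uptake period with compound, 37 °C | Medium: HEPES-buffered (25 mM, pH 7.4) F12 plus 0.5% BSA | Dosing: Single-point compound dose | Signal: Bottom-read fluorescence, 550/595 nm | Read-out: Retained DiI signal reflecting DiI-HDL uptake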
SR-BI DiI inh: inhibitors of SR-BI mediated HDL lipid uptake, primary screen, ldlA[mSR-BI] cells, fluorescence, single point; Scavenger receptor class B member 1 (Mus musculus), Q61009; ldlA[mSR-BI] CHO cells, DiI-HDL uptake fluorescence, 3 h; inhibition, % at 12.5 µM; hit rate 0.96% among 320,000; AID 488896, 2010;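 active = mean replicate inhibition of at least 70% and a set share of replicates each scoring 70 or more; inconclusive = meets just one of the two criteria; inactive = fails both criteria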
Target sequence (Q61009 whole entry, looked up): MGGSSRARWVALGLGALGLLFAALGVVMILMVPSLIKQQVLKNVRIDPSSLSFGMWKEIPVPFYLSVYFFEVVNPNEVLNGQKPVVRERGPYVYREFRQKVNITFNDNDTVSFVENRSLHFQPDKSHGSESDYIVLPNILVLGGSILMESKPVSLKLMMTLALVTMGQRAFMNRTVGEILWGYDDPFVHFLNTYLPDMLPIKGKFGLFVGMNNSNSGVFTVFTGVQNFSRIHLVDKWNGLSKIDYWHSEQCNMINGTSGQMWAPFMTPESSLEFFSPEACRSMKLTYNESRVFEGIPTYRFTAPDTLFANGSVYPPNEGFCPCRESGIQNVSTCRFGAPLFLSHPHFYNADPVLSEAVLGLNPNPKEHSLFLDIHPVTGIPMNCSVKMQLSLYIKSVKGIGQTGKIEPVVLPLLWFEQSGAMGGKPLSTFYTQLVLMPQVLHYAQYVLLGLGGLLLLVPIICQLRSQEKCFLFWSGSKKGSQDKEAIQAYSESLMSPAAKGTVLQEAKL
PvdQ inh: P. aeruginosa PvdQ acylase inhibitors, primary screen, biochemical, fluorescence, plate reader and imaging, single point. PvdQ acylase [Pseudomonas aeruginosa LESB58]. inhibition, % at 10 µM. hit rate 0.063% among 340,000. purified PvdQ acylase; in the data active = inhibition above about 30%, passing the limit was not always enough; inconclusive = no clear call, values can overlap the other calls
Xi reactivation: activators of inactive X chromosome reactivation, primary screen, imaging, XiGFP fibroblasts, GFP high-content imaging, set 2. XiGFP mouse fibroblasts, % GFP-positive cells imaging, 3 d; cells co-treated with 5-aza-dC sensitizer; scaled so ellipticine positive control = 100%. activation, % at 7.58 µM. hit rate 0.055% among 360,000. AID 743238, 2013;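 active = mean normalized replicate activation at least 10% and every replicate at or above 10%; inconclusive = only one of the two criteria met; inactive = mean below 10% and not all replicates reach 10%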
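Material: XiGFP fibroblasts, SV40-immortalized; Buffer or medium: DMEM containing 5-aza-dC; Compound dosing: single point; Times: 3 days compound exposure.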
dFosB act: activators of delta FosB homodimer, primary screen, biochemical, fluorescence polarization, TAMRA-CDK5 oligo, single point | activation, % at 25 µM | purified delta FosB; percent of positive-control signal above neutral wells | hit rate 0.99% among 340,000;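 active = mean activation above about 17%, with every replicate also reaching it, limit read from the data, passing the limit was not always enough; inconclusive = only one of the two conditions met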
Ecoli rRNA inh: reduced GFP signal of wild-type E. coli, primary screen, bacterial rRNA inhibitor project, GFP/RFP fluorescence, OD600, single point. hit rate 1.6% among 350,000. GFP signal change (wild-type ribosome), % (concentration not given with the values). E. coli WT GFP vs humanized-ribosome RFP mutants, 24 h; active compounds read low; DMSO median 0, no signal -100. AID 720706, 2013;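 active = significant combined selectivity score with lowered wild-type GFP, culture density cut under 30%, mutant RFP and density less affected; inactive = any of these conditions unmet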
Large screens that a line does not name were inactive; ! = not confirmed by another sample.

Cc1cccc(C)c1NC(=O)N1CCN(c2nc3ccccc3s2)CC1	none (no result: Xi reactivation, Ecoli rRNA inh)
COc1ccc2nc(NC(=O)C3CC(=O)N(c4ccc5c(c4)OCCO5)C3)sc2c1 (stereo unspecified)	none
O=C1C=C(Nc2ccc(Cl)cc2Cl)CC(c2ccco2)C1 (stereo unspecified)	Ecoli rRNA inh -22
Cc1nnsc1C(=O)N/N=C/c1ccc2ccccc2c1O	SR-BI DiI inh 126 (no result: Ecoli rRNA inh)
C[C@@H]1CN([C@H](C)CO)C(=O)c2cc(C#CC3(O)CCCC3)cnc2O[C@@H]1CN(C)Cc1ccncc1	none (no result: SR-BI uptake up, SR-BI DiI inh, PvdQ inh, dFosB act)
CC1CCc2sc(C(=O)N(C)CC(=O)Nc3ccc(N4CCOCC4)cc3)cc2C1 (stereo unspecified)	none
CN(c1ccccc1)S(=O)(=O)c1ccc(-c2ccccc2)cc1	Ecoli rRNA inh -24
O=C(NCC[C@@H]1CC[C@H](NS(=O)(=O)Cc2ccccc2)[C@@H](CO)O1)C1CC1	none (no result: SR-BI uptake up, SR-BI DiI inh, PvdQ inh, dFosB act)
Cc1ccc(-c2nn(-c3cc(N4CCNCC4)ccc3[N+](=O)[O-])c(=O)c3ccccc23)cc1	dFosB act 35
COc1ccc(CCNC(=O)c2ccc(-c3ccc([N+](=O)[O-])cc3)o2)cc1OC	none
CCOc1ccc(/C=C2\SC(=S)N(NS(=O)(=O)c3ccc(C)cc3)C2=O)cc1OC	Ecoli rRNA inh -24
O=[N+]([O-])c1ccc(O)c(/C=N/NC2=NS(=O)(=O)c3ccccc32)c1	SR-BI DiI inh 88
COc1ccc(C(=O)Nc2ccc(NS(=O)(=O)c3ccccc3)cc2)cc1OC	SR-BI DiI inh 74
COc1ccc(C)cc1NC(=O)c1ccc(CN2CCN(c3ccccc3)CC2)cc1	none (no result: Ecoli rRNA inh)
CCCNC(=O)N1CC2(C1)[C@@H](c1ccccc1)[C@H](CO)N2C(=O)C1CCCC1	none (no result: SR-BI uptake up, SR-BI DiI inh, PvdQ inh, dFosB act)
Cc1cc(C)n2cc(COc3ccccc3)nc2n1	none (no result: Ecoli rRNA inh)
CN(C)CCCN(C(=O)c1ccc(S(=O)(=O)N(C)Cc2ccccc2)cc1)c1nc2c(F)cccc2s1	Ecoli rRNA inh -33
COc1ccc(-c2cc(C(=O)N(C)Cc3ccc(F)cc3)c3ccccc3n2)cc1OC	Ecoli rRNA inh -28.0
CCc1cccc(C)c1NC(=S)NCC1CCN(c2ccc(OC)cc2)C1 (stereo unspecified)	SR-BI DiI inh 83
Cn1nc(C(F)(F)F)c2cc(C(=O)Nc3ccc(F)cc3)sc21	SR-BI DiI inh 76
O=C1CN(Cc2ccccc2)C[C@@H]2[C@@H](c3ccc(Br)cc3)[C@@H](CO)N12	none (no result: SR-BI uptake up, SR-BI DiI inh, PvdQ inh, dFosB act)
CC(OC(=O)c1cnc2ccccc2n1)c1ccccc1Cl (stereo unspecified)	none
N#CCC(=O)Nc1ccc(C(=O)OCC(=O)Nc2ccc3ccccc3c2)cc1	Ecoli rRNA inh -18
COc1ccc(C)cc1NC(=O)c1ccc(CN2CCc3ccccc3C2)cc1	Ecoli rRNA inh -23.6
COc1ccc(NC(=O)c2c(-c3c(Cl)cccc3Cl)noc2C)cn1	none
Cc1ccc(C(C)C)c(OCC(=O)NC(=S)Nc2ccccc2N2CCOCC2)c1	none
Cc1cc(C)c(NC(=O)CSc2nc3ccc(NC(=O)CSc4nnnn4-c4ccccc4)cc3s2)c(C)c1	SR-BI DiI inh 77
S=C(c1cn(Cc2ccccc2)c2ccccc12)N1CCOCC1	Ecoli rRNA inh -29
CC1(C(=O)NCc2ccccc2Br)CCN1Cc1c(F)cccc1F (stereo unspecified)	none (no result: SR-BI uptake up, SR-BI DiI inh, PvdQ inh, dFosB act)
COc1ccc(NS(=O)(=O)c2cccc(NC(=O)c3ccc(Cl)nc3)c2)cc1	Ecoli rRNA inh -24.7
COc1cc(OC)cc(C(=O)NC(C)CNc2ccc(Cl)cc2[N+](=O)[O-])c1 (stereo unspecified)	SR-BI DiI inh 79.1

From PubChem BioAssay
